Calls of active or inactive are those of the source.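 Rule for the calls: active = mean inhibition of serotonin release over both replicates above 50%; inactive = mean inhibition at or below 50%.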
tested on: Human washed platelets, SFLLRN-induced 14C-serotonin release; test: blockers of platelet serotonin release via PAR1 – cell-based, 14C-serotonin release, radioactive, mechanism study for platelet granule secretion inhibitor project, late-stage follow-up (AID 2656); conditions: at 10 µM; active compounds read high
Method in brief: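 Material: washed platelets preloaded with 14C-serotonin / Input: 2x10^8 platelets/mL / Medium: HEPES-Tyrodes buffer for resuspended platelets / Reagent: SFLLRN peptide 5 µM plus imipramine 5 µM blocking reuptake / Dosing: single compound dose of 10 µM / Timing: compound pre-incubation 15 min, SFLLRN stimulation 15 min / Technique: beta scintillation counting of supernatant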

Row | Structure (SMILES) | inhibition
1 | CCOc1ccc2nc(NCCO)[nH]c2c1 | 9.75% (inactive)
2 | CC(=O)Oc1ccc(-c2nc(-c3cccnc3)no2)cc1 | -5.2% (inactive)
3 | COc1cc2c(cc1OC)-c1cc(Nc3ccccc3C)nc(=O)n1CC2 | 94.8%
4 | COC(=O)c1nn(-c2ccc3c(c2)CCN3C(C)=O)cc1O | 12.8% (inactive)
5 | COC(=O)c1ccccc1NC(=O)Nc1ccc2c(c1)OCO2 | 15.4% (inactive)
6 | O=C(Oc1ccc(Cl)cc1)c1ccc(COC(=O)c2cnccn2)cc1 | 0.5% (inactive)
7 | COc1ccc(C(=O)Nc2ccc(N3CCOCC3)cc2)cc1OC | 9.3% (inactive)

— PubChem BioAssay AID2656 (Broad Institute, 2010)
